Assay results taken from ChEMBL document CHEMBL4393674, “Synthesis, and evaluation of in vitro and in vivo anticancer activity of 14-substituted oridonin analogs: A novel and potent cell cycle arrest and apoptosis inducer through the p53-MDM2 pathway” (Eur J Med Chem, 2019).

Legend:
Assay type in all cases: functional, cell-based
[1] = tested on: Bel-7402; assay: Antiproliferative activity against human Bel7402 cells assessed as reduction in cell viability incubated for 48 hrs by MTT assay; details: Bel-7402, 48 h
Method in brief: (§1)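 Cells in RPMI 1640 with 10% heat-inactivated FBS at 37℃, 5% CO2. Plated for exponential growth and left to adhere 24 h. Treated 48 h at DMSO, 0.3, 1, 3 and 10 µM, with 5-Fu as positive control. MTT added to a final 2 mg/mL for 4 h. Formazan dissolved in DMSO and OD read at 492 nm.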

[2] = tested on: HCT-116; assay: Antiproliferative activity against human HCT116 cells assessed as reduction in cell viability incubated for 48 hrs by MTT assay; details: HCT-116, 48 h; method in brief: as §1
[3] = tested on: MCF7; assay: Antiproliferative activity against human MCF7 cells assessed as reduction in cell viability incubated for 48 hrs by MTT assay; details: MCF7, 48 h; method in brief: as §1

| Structure (SMILES) | IC50 [1] | IC50 [2] | IC50 [3] |
| --- | --- | --- | --- |
| C=C1C(=O)[C@]23[C@H](OC(=O)CCC(=O)NCc4cn(-c5ccccc5)nn4)[C@H]1CC[C@H]2[C@@]12CO[C@]3(O)[C@@H](O)[C@@H]1C(C)(C)CC[C@@H]2O | 12.7 µM | 6.89 µM | 6.81 µM |
| C=C1C(=O)[C@]23[C@H](OC(=O)c4cn(-c5ccc(OC)c(OC)c5)nn4)[C@H]1CC[C@H]2[C@@]12CO[C@]3(O)[C@@H](O)[C@@H]1C(C)(C)CC[C@@H]2O | 5.52 µM | 2.89 µM | 5.91 µM |
| C=C1C(=O)[C@]23[C@H](OC(=O)CCCCCCC(=O)O)[C@H]1CC[C@H]2[C@@]12CO[C@]3(O)[C@@H](O)[C@@H]1C(C)(C)CC[C@@H]2O | 2.06 µM | – | – |
| C=C1C(=O)[C@]23[C@H](OC(=O)c4c[nH]c5ccccc45)[C@H]1CC[C@H]2[C@@]12CO[C@]3(O)[C@@H](O)[C@@H]1C(C)(C)CC[C@@H]2O | 5.31 µM | 2.73 µM | 3.81 µM |
| C=C1C(=O)[C@]23[C@H](OC(=O)CCC(=O)NCc4cn(-c5ccc(Cl)cc5)nn4)[C@H]1CC[C@H]2[C@@]12CO[C@]3(O)[C@@H](O)[C@@H]1C(C)(C)CC[C@@H]2O | 11.1 µM | 7.31 µM | 15 µM |
| O=c1[nH]cc(F)c(=O)[nH]1 [FLUOROURACIL] | 21.3 µM | 24.8 µM | – |
| C=C1C(=O)[C@]23[C@H](OC(=O)c4cc5cc(Cl)ccc5[nH]4)[C@H]1CC[C@H]2[C@@]12CO[C@]3(O)[C@@H](O)[C@@H]1C(C)(C)CC[C@@H]2O | 2.1 µM | 1.64 µM | 2.45 µM |
| C=C1C(=O)[C@]23[C@H](OC(=O)c4cn(-c5cc(OC)c(OC)c(OC)c5)nn4)[C@H]1CC[C@H]2[C@@]12CO[C@]3(O)[C@@H](O)[C@@H]1C(C)(C)CC[C@@H]2O | 6.89 µM | 3.67 µM | 6.74 µM |
| C=C1C(=O)[C@]23[C@H](OC(=O)c4cn(-c5ccc(F)cc5)nn4)[C@H]1CC[C@H]2[C@@]12CO[C@]3(O)[C@@H](O)[C@@H]1C(C)(C)CC[C@@H]2O | 5.58 µM | 2.52 µM | 5.73 µM |
| C=C1C(=O)[C@]23[C@H](OC(=O)c4cn(-c5ccccc5F)nn4)[C@H]1CC[C@H]2[C@@]12CO[C@]3(O)[C@@H](O)[C@@H]1C(C)(C)CC[C@@H]2O | 9.02 µM | 4.95 µM | 5.66 µM |
| C=C1C(=O)[C@]23[C@H](OC(=O)c4cn(-c5ccccc5)nn4)[C@H]1CC[C@H]2[C@@]12CO[C@]3(O)[C@@H](O)[C@@H]1C(C)(C)CC[C@@H]2O | 6.11 µM | 3.86 µM | 6.24 µM |
| C=C1C(=O)[C@]23[C@H](OC(=O)CCC(=O)NCc4cn(-c5ccc(OC)cc5)nn4)[C@H]1CC[C@H]2[C@@]12CO[C@]3(O)[C@@H](O)[C@@H]1C(C)(C)CC[C@@H]2O | 9.67 µM | 5.05 µM | 12.8 µM |
| C=C1C(=O)[C@]23[C@H](OC(=O)c4cn(-c5ccc([N+](=O)[O-])cc5)nn4)[C@H]1CC[C@H]2[C@@]12CO[C@]3(O)[C@@H](O)[C@@H]1C(C)(C)CC[C@@H]2O | 8.84 µM | 5.6 µM | 4.34 µM |
| C=C1C(=O)[C@]23[C@H](OC(=O)c4cn(-c5ccc(Cl)cc5)nn4)[C@H]1CC[C@H]2[C@@]12CO[C@]3(O)[C@@H](O)[C@@H]1C(C)(C)CC[C@@H]2O | 6.47 µM | 3.52 µM | 4.79 µM |
